Test results: ChEMBL document CHEMBL1153240, “Microwave assisted synthesis and in vitro cytotoxicities of substituted (Z)-2-amino-5-(1-benzyl-1H-indol-3-yl)methylene-1-methyl-1H-imidazol-4(5H)-ones against human tumor cell lines” (2010)

Tests used:
Type in all cases: functional
SF-539 = test: Cytotoxicity against human SF539 cells
In short: (§1)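 NCI 60-cell-line panel, five-dose response study. Effect is plotted against log10 drug concentration for each cell line. GI50 is the molar concentration giving a 50% reduction in net protein increase relative to control cells. LC50 is the concentration lethal to 50% of cells.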

SN12C = test: Cytotoxicity against human SN12C cells; in short: as §1
NCI-H522 = test: Cytotoxicity against human NCI-H522 cells; in short: as §1
MOLT-4 = test: Cytotoxicity against human MOLT4 cells; in short: as §1
MDA-MB-231 = test: Cytotoxicity against human MDA-MB-231 cells; in short: as §1
HL-60 = test: Cytotoxicity against human HL60 cells; in short: as §1
HOP-62 = test: Cytotoxicity against human HOP62 cells; in short: as §1
ACHN = test: Cytotoxicity against human ACHN cells; in short: as §1
MCF7 = test: Cytotoxicity against human MCF7 cells; in short: as §1
MDA-MB-468 = test: Cytotoxicity against human MDA-MB-468 cells; in short: as §1
SNB-75 = test: Cytotoxicity against human SNB75 cells; in short: as §1
SK-MEL-28 = test: Cytotoxicity against human SK-MEL-28 cells; in short: as §1
A549 = test: Cytotoxicity against human A549 cells; in short: as §1
KM12 = test: Cytotoxicity against human KM12 cells; in short: as §1
HOP-92 = test: Cytotoxicity against human HOP92 cells; in short: as §1
MDA-MB-435 = test: Cytotoxicity against human MDA-MB-435 cells
In short: (§2)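 NCI 60-cell-line panel, five-concentration dose-response. Cytotoxic effect was plotted against log10 drug concentration for each line. GI50 is the molar concentration giving a 50% reduction in net protein increase relative to control cells. LC50 is the concentration lethal to 50% of cells. Both were read from the curves.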

[1] = Cytotoxicity against human […] cells; in short: as §1
SK-MEL-2 = test: Cytotoxicity against human SK-MEL-2 cells; in short: as §1
CAKI-1 = test: Cytotoxicity against human Caki1 cells; in short: as §1
HCT-15 = test: Cytotoxicity against human HCT15 cells; in short: as §1
IGROV-1 = test: Cytotoxicity against human IGROV1 cells; in short: as §1
UO-31 = test: Cytotoxicity against human UO31 cells
In short: (§3)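 NCI 60 human tumor cell line panel, five-dose dose-response study. Cytotoxic effect was plotted against log10 drug concentration for each cell line. GI50 is the molar concentration giving 50% reduction in net protein increase versus control cells. LC50 is the concentration lethal to 50% of cells.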

Malme-3M = test: Cytotoxicity against human MALME-3M cells; in short: as §1
786-0 = test: Cytotoxicity against human 786-0 cells; in short: as §1
SF-268 = test: Cytotoxicity against human SF268 cells; in short: as §1
NCI-H322M = test: Cytotoxicity against human NCI-H322M cells; in short: as §1
OVCAR-5 = test: Cytotoxicity against human OVCAR5 cells; in short: as §1
CCRF-CEM = test: Cytotoxicity against human CCRF-CEM cells; in short: as §1
K562 = test: Cytotoxicity against human K562 cells; in short: as §1
A498 = test: Cytotoxicity against human A498 cells; in short: as §1
COLO 205 = test: Cytotoxicity against human COLO205 cells; in short: as §2
SR = test: Cytotoxicity against human SR cells; in short: as §1
NCI-H226 = test: Cytotoxicity against human NCI-H226 cells; in short: as §1
U-251 = test: Cytotoxicity against human U251 cells; in short: as §3
SNB-19 = test: Cytotoxicity against human SNB19 cells; in short: as §1
OVCAR-4 = test: Cytotoxicity against human OVCAR4 cells; in short: as §1
PC-3 = test: Cytotoxicity against human PC3 cells; in short: as §1
NCI/ADR-RES = test: Cytotoxicity against human NCI/ADR-RES cells; in short: as §1
OVCAR-8 = test: Cytotoxicity against human OVCAR8 cells; in short: as §1
BT-549 = test: Cytotoxicity against human BT549 cells; in short: as §1
EKVX = test: Cytotoxicity against human EKVX cells; in short: as §1
M14 = test: Cytotoxicity against human M14 cells; in short: as §1
T47D = test: Cytotoxicity against human T47D cells; in short: as §3
SW-620 = test: Cytotoxicity against human SW620 cells; in short: as §3
SK-MEL-5 = test: Cytotoxicity against human SK-MEL-5 cells; in short: as §1
NCI-H460 = test: Cytotoxicity against human NCI-H460 cells; in short: as §1
DU-145 = test: Cytotoxicity against human DU145 cells; in short: as §1
HCT-116 = test: Cytotoxicity against human HCT116 cells; in short: as §1
HT-29 = test: Cytotoxicity against human HT-29 cells; in short: as §2
HCC 2998 = test: Cytotoxicity against human HCC2998 cells; in short: as §1
LOX IMVI = test: Cytotoxicity against human LOXIMVI cells; in short: as §1
SF-295 = test: Cytotoxicity against human SF295 cells; in short: as §1
SK-OV-3 = test: Cytotoxicity against human SKOV3 cells; in short: as §1
RXF 393 = test: Cytotoxicity against human RXF393 cells; in short: as §1
NCI-H23 = test: Cytotoxicity against human NCI-H23 cells; in short: as §1
TK-10 = test: Cytotoxicity against human TK10 cells; in short: as §3
[2] = Cytotoxicity against human Hs 578T cells; in short: as §1
UACC-257 = test: Cytotoxicity against human UACC257 cells; in short: as §3
OVCAR-3 = test: Cytotoxicity against human OVCAR-3 cells; in short: as §1
[3] = read-out: LC50 (the source's name)

COC(=O)c1ccc(Cn2cc(/C=C3/C(=O)N=C(N)N3C)c3ccccc32)cc1 showed a GI50 (SF-539) of 1.54 µM, a CC50 (SF-539; [3]) of 5.56 µM and a GI50 (SN12C) of 1.74 µM. For the same molecule, the CC50 (SN12C; [3]) was 8.59 µM, the GI50 (NCI-H522) was 1.93 µM and the LC50 (NCI-H522) was > 100 µM. The GI50 (MOLT-4) was 2.42 µM, the CC50 (MOLT-4; [3]) was > 100 µM and the GI50 (MDA-MB-231) was 2.01 µM. For the same molecule, the LC50 (MDA-MB-231) was 14.3 µM, the GI50 (HL-60) was 2.67 µM and the LC50 (HL-60) was > 100 µM. For the same molecule, the GI50 (HOP-62) was 1.99 µM, the CC50 (HOP-62; [3]) was 33 µM and the GI50 (ACHN) was 1.76 µM. The CC50 (ACHN; [3]) was 6.14 µM, the GI50 (MCF7) was 2.45 µM and the CC50 (MCF7; [3]) was 77.8 µM. It also gave a GI50 (MDA-MB-468) of 1.63 µM, an LC50 (MDA-MB-468) of 6.78 µM and a GI50 (SNB-75) of 1.46 µM. For the same molecule, the LC50 (concentration lethal to 50% of cells) (SNB-75) was 5.47 µM, the GI50 (SK-MEL-28) was 1.78 µM and the CC50 (SK-MEL-28; [3]) was 6.14 µM. The GI50 (A549) was 5.05 µM, the CC50 (A549; [3]) was > 100 µM and the GI50 (KM12) was 3.18 µM. The CC50 (KM12; [3]) was > 100 µM, the GI50 (HOP-92) was 1.51 µM and the CC50 (HOP-92; [3]) was 7.75 µM. For the same molecule, the GI50 (MDA-MB-435) was 1.93 µM, the GI50 [1] was 3.25 µM and the LC50 (concentration lethal to 50% of cells) [1] was > 100 µM. For the same molecule, the GI50 (SK-MEL-2) was 2.7 µM, the CC50 (SK-MEL-2; [3]) was > 100 µM and the GI50 (CAKI-1) was 35.1 µM. For the same molecule, the GI50 (HCT-15) was 2.27 µM, the CC50 (HCT-15; [3]) was > 100 µM and the GI50 (IGROV-1) was 5.91 µM. For the same molecule, the CC50 (IGROV-1; [3]) was > 100 µM, the GI50 (UO-31) was 3.2 µM and the CC50 (UO-31; [3]) was > 100 µM. It also gave a GI50 (Malme-3M) of 1.7 µM, a CC50 (Malme-3M; [3]) of 8.33 µM and a GI50 (786-0) of 1.75 µM. For the same molecule, the LC50 (786-0) was 5.85 µM, the GI50 (SF-268) was 2.56 µM and the CC50 (SF-268; [3]) was > 100 µM. The GI50 (NCI-H322M) was 2.56 µM, the CC50 (NCI-H322M; [3]) was > 100 µM and the GI50 (OVCAR-5) was 1.9 µM. For the same molecule, the CC50 (OVCAR-5; [3]) was 18.5 µM, the GI50 (CCRF-CEM) was 2.91 µM and the CC50 (CCRF-CEM; [3]) was > 100 µM. For the same molecule, the GI50 (K562) was 2.23 µM, the CC50 (K562; [3]) was > 100 µM and the GI50 (A498) was 14.1 µM. For the same molecule, the CC50 (A498; [3]) was 53.2 µM, the GI50 (COLO 205) was 1.91 µM and the GI50 (SR) was 2.48 µM. For the same molecule, the CC50 (SR; [3]) was > 100 µM, the GI50 (NCI-H226) was 2.26 µM and the LC50 (NCI-H226) was > 100 µM. It also gave a GI50 (U-251) of 1.81 µM, a CC50 (U-251; [3]) of 7.72 µM and a GI50 (SNB-19) of 2.39 µM. For the same molecule, the CC50 (SNB-19; [3]) was 31 µM, the GI50 (OVCAR-4) was 2.18 µM and the CC50 (OVCAR-4; [3]) was > 100 µM. For the same molecule, the GI50 (PC-3) was 6.27 µM, the CC50 (PC-3; [3]) was > 100 µM and the GI50 (NCI/ADR-RES) was 9.46 µM. The CC50 (NCI/ADR-RES; [3]) was > 100 µM, the GI50 (OVCAR-8) was 3.45 µM and the CC50 (OVCAR-8; [3]) was > 100 µM. The GI50 (BT-549) was 1.73 µM, the CC50 (BT-549; [3]) was > 100 µM and the GI50 (EKVX) was > 100 µM. For the same molecule, the CC50 (EKVX; [3]) was > 100 µM, the GI50 (M14) was 1.9 µM and the LC50 (M14) was 7.25 µM. For the same molecule, the GI50 (T47D) was 1.5 µM, the CC50 (T47D; [3]) was 5.74 µM and the GI50 (SW-620) was 2.2 µM. The CC50 (SW-620; [3]) was > 100 µM, the GI50 (SK-MEL-5) was 1.69 µM and the LC50 (SK-MEL-5) was 5.75 µM. The GI50 (NCI-H460) was 2.55 µM, the CC50 (NCI-H460; [3]) was > 100 µM and the GI50 (DU-145) was 2.25 µM. For the same molecule, the CC50 (DU-145; [3]) was 14.8 µM, the GI50 (HCT-116) was 1.79 µM and the CC50 (HCT-116; [3]) was 7.7 µM. The GI50 (HT-29) was 2.17 µM, the GI50 (HCC 2998) was 2.99 µM and the CC50 (HCC 2998; [3]) was 4.71 µM. It also gave a GI50 (LOX IMVI) of 1.89 µM, an LC50 (LOX IMVI) of 8.66 µM and a GI50 (SF-295) of 2.36 µM. For the same molecule, the CC50 (SF-295; [3]) was > 100 µM, the GI50 (SK-OV-3) was 1.98 µM and the CC50 (SK-OV-3; [3]) was 8.68 µM. For the same molecule, the GI50 (RXF 393) was 1.95 µM, the CC50 (RXF 393; [3]) was 8.71 µM and the GI50 (NCI-H23) was 3.23 µM. The LC50 (concentration lethal to 50% of cells) (NCI-H23) was 58.8 µM, the GI50 (TK-10) was 3.16 µM and the CC50 (TK-10; [3]) was > 100 µM. The GI50 [2] was 2.17 µM, the LC50 [2] was > 100 µM and the GI50 (UACC-257) was 17.9 µM. The LC50 (UACC-257) was > 100 µM, the GI50 (OVCAR-3) was 2.29 µM and the CC50 (OVCAR-3; [3]) was 7.98 µM.
